# Measurements from different studies.
# Each line is one published result; the experiments were not run side by side.
# Read-out: cell growth or viability
SMILES,cell line,technique,time,IC50
Cc1cc(Nc2ncc(Cl)c(Nc3ccccc3S(=O)(=O)C(C)C)n2)c(OC(C)C)cc1C1CCNCC1,human Myoblast,,72 h,1.84 µM
COc1cccc(Oc2ccccc2NC(=O)CNC(=O)c2cccc3ccccc23)c1,SK-N-AS,,,0.125 µM
O=C(Nc1ccccc1CO)c1c[nH]c2ccc(Cl)cc12,SK-N-BE(2)-C,MTT,,13 µM
COC(=O)CN=c1scc(-c2ccccc2)n1-c1ccc(Cl)cc1,PANC-03-27,MTT,72 h,22.1 µM
CC(=O)CC(=O)[c-]1cccc1.[Fe+2].c1cc[cH-]c1,PNT2,MTT,96 h,> 100 µM
CC(C)C[C@H](NC(=O)[C@H](Cc1ccccc1)NC(=O)c1cnccn1)B(O)O,M-07e,ATP luminescence,,0.0053 µM
O=C(c1cc(O)c(O)c(O)c1)c1cc2cc(-c3ccc(CO)cc3)ccc2o1,HEK-293T,ATP luminescence,72 h,1 µg/mL
N[C@@H](CC(=O)N1CCN(C(c2ccc(F)cc2)c2ccc(F)cc2)CC1)C(=O)N1Cc2ccccc2C1,TF-1,ATP luminescence,48 h,28.8 µM
C[C@@H](Oc1cc(-c2cnn(C3CCNCC3)c2)cnc1N)c1c(Cl)ccc(F)c1Cl,human Myoblast,,72 h,1.84 µM
O=C(CNC(=O)c1cccc2ccccc12)Nc1ccccc1Oc1ccc(O)cc1,SK-N-AS,,,0.156 µM
COc1cc([C@@H]2c3cc4c(cc3[C@@H](O[C@@H]3O[C@@H]5CO[C@@H](C)O[C@H]5[C@H](O)[C@H]3O)[C@H]3COC(=O)[C@H]23)OCO4)cc(OC)c1O,CCD-18Co,MTS,72 h,42.2 µM
Nc1ccn([C@@H]2O[C@H](CO)[C@@H](O)C2(F)F)c(=O)n1,PANC-03-27,MTT,72 h,0.42 µM
COc1cc([C@@H]2c3cc4c(cc3[C@@H](O[C@@H]3O[C@@H]5CO[C@@H](C)O[C@H]5[C@H](O)[C@H]3O)[C@H]3COC(=O)[C@H]23)OCO4)cc(OC)c1O,CCD-18Co,MTS,24 h,48.4 µM
COC(=O)CN=c1scc(-c2ccccc2)n1-c1ccc(OC)cc1,PANC-03-27,MTT,72 h,11.5 µM
COc1ccc(C[C]2([Ti+2][C]3(Cc4ccc(OC)cc4)C=CC=C3)C=CC=C2)cc1.[Cl-].[Cl-],HEK-293T,XTT,72 h,> 200 µM
COc1ccc(Oc2ccccc2NC(=O)CNC(=O)c2cccc3ccccc23)cc1,SK-N-AS,,,0.091 µM
Cc1[nH]c(/C=C2\C(=O)Nc3ccc(S(=O)(=O)N(C)c4cccc(Cl)c4)cc32)c(C)c1C(=O)N1CCN(C)CC1,human Myoblast,,72 h,3.85 µM
O=C1/C(=C/c2cc(O)c(O)c(O)c2)Oc2ccccc21,HEK-293T,ATP luminescence,24 h,23 µg/mL
CC(=O)Oc1ccc2c(c1)C(C)=CC(C)(C)N2Cc1ccccc1,Huh-7,MTT,72 h,25 µM
O=C1/C(=C/c2cc(O)c(O)c(O)c2)Oc2cccc(O)c21,HEK-293T,ATP luminescence,24 h,> 32 µg/mL
O=C(Nc1cccc(CO)c1)c1c[nH]c2ccc(Cl)cc12,SK-N-BE(2)-C,MTT,,14 µM
[Cl-].[Cl-].[Ti+4].c1cc[cH-]c1.c1cc[cH-]c1,HEK-293T,XTT,72 h,> 200 µM
COc1cc(-c2ncn(/C=C\C(=O)OC(C)C)n2)cc(C(F)(F)F)c1,SKNO-1,,72 h,0.058 µM
COc1cccc2c1C(=O)c1c(O)c3c(c(O)c1C2=O)C[C@@](O)(C(=O)CO)C[C@@H]3O[C@H]1C[C@H](N)[C@H](O)[C@H](C)O1,NCI-H292,WST-1,72 h,0.03 µM
CC(C)[C@H](N)C(=O)N1CCC[C@H]1B(O)O,TF-1,ATP luminescence,48 h,> 60 µM
C[C@H]1Oc2cc(cnc2N)-c2c(nn(C)c2C#N)CN(C)C(=O)c2ccc(F)cc21,A-431,,,> 10 µM
CCN(c1nc(N)c(C(=O)N=C(N)N)nc1Cl)C(C)C,A-431,MTT,3 h,160 µM
COc1cc(Nc2nccc(-c3cnn4nc(OC)ccc34)n2)cc(C(F)(F)F)c1,M-07e,ATP luminescence,,0.11 µM
COC1=C2C[C@@H](C)C[C@H](OC)[C@H](O)[C@@H](C)/C=C(\C)[C@H](OC(N)=O)[C@@H](OC)/C=C\C=C(/C)C(=O)NC(=CC1=O)C2=O,A-431,MTT,,0.048 µM
COC(=O)CN=c1scc(-c2ccccc2)n1-c1ccccc1C,PANC-03-27,MTT,72 h,> 100 µM
